Data: ChEMBL document CHEMBL3112420, “Discovery of 8-cyclopentyl-2-[4-(4-methyl-piperazin-1-yl)-phenylamino]-7-oxo-7,8-dihydro-pyrido[2,3-d]pyrimidine-6-carbonitrile (7x) as a potent inhibitor of cyclin-dependent kinase 4 (CDK4) and AMPK-related kinase 5 (ARK5)” (J Med Chem, 2014)
Active and inactive are the calls of the source. The calls are words filed in the database; no cut-off is given here.

What was measured:
K562 = experiment: Cytotoxicity against human K562 cells after 96 hrs by Cell-Titer Blue assay; type: functional, cell-based; details: K562, 96 h
DU-145 = experiment: Cytotoxicity against human DU145 cells after 96 hrs by Cell-Titer Blue assay; type: functional, cell-based; details: DU-145, 96 h
[1] = target: T1, Cyclin-dependent kinase 4/cyclin D1 (Homo sapiens) (UniProt P11802+P24385); experiment: Inhibition of recombinant CDK4/cyclinD1 in human MCF7 cells assessed as inhibition of retinoblastoma phosphorylation at Ser780 at 0.5 to 5 uM after 24 hrs by Western blotting analysis; type: cell-based
In short: (§1)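 Breast carcinoma cells were given increasing concentrations for 24 h. Total lysates (100 μg, 10% SDS-PAGE) were immunoblotted with antibodies against Ser780-phosphorylated and non-phosphorylated RB. Bands were read on an infrared scanning system.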

MCF7 [2] = experiment: Cell cycle arrest in human MCF7 cells assessed as accumulation at sub-G1 phase at 0.5 to 1 uM after 48 hrs by propidium iodide staining-based flow cytometric analysis; type: functional
MDA-MB-231 [3] = experiment: Induction of apoptosis in human MDA-MB-231 cells assessed as PARP cleavage at 1 to 10 uM after 24 hrs by Western blotting analysis; type: functional, cell-based
MDA-MB-231 [4] = experiment: Cell cycle arrest in human MDA-MB-231 cells assessed as accumulation at sub-G1 phase at 0.5 to 1 uM after 48 hrs by propidium iodide staining-based flow cytometric analysis; type: functional
MCF7 [5] = experiment: Induction of apoptosis in human MCF7 cells assessed as PARP cleavage at 1 to 10 uM after 24 hrs by Western blotting analysis; type: functional, cell-based
MDA-MB-231 [6] = experiment: Cell cycle arrest in human MDA-MB-231 cells assessed as accumulation at G1 phase at 0.5 to 1 uM after 24 hrs by propidium iodide staining-based flow cytometric analysis; type: functional
In short: (§2)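 Cells plated at 1.0 × 10^6 per dish, then treated 24 h later with increasing concentrations for 24 h. Floating and adherent cells were pooled, PBS-washed and fixed in ice-cold 70% ethanol for at least 24 h. They were then stained with propidium iodide plus RNase A for 30 min at 37 °C. Percentage of cells in each phase was read by flow cytometry.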

[7] = target: Phosphatidylinositol 4,5-bisphosphate 3-kinase catalytic subunit delta isoform (Homo sapiens, UniProt O00329); experiment: Inhibition of PI3Kdelta (unknown origin)
[8] = target: T1, Cyclin-dependent kinase 4/cyclin D1 (Homo sapiens); experiment: Inhibition of recombinant CDK4/cyclinD1 in human MDA-MB-231 cells assessed as inhibition of retinoblastoma phosphorylation at Ser780 at 0.5 to 5 uM after 24 hrs by Western blotting analysis; type: cell-based; in short: as §1
[9] = target: NUAK family SNF1-like kinase 1 (Homo sapiens, UniProt O60285); experiment: Inhibition of ARK5 (unknown origin)
MCF7 [10] = experiment: Cell cycle arrest in human MCF7 cells assessed as accumulation at G1 phase at 0.5 to 1 uM after 24 hrs by propidium iodide staining-based flow cytometric analysis; type: functional; in short: as §2
[11] = target: Cyclin-dependent kinase 1/cyclin B1 (Homo sapiens, UniProt P06493); experiment: Inhibition of CDK1/cyclinB (unknown origin); type: protein-complex assay
[12] = target: Cyclin-dependent kinase 2/cyclin E1 (Homo sapiens, UniProt P24941); experiment: Inhibition of CDK2/cyclinE (unknown origin); type: protein-complex assay

Cyclin-dependent kinase 1/cyclin B1, sequence (P06493 whole entry): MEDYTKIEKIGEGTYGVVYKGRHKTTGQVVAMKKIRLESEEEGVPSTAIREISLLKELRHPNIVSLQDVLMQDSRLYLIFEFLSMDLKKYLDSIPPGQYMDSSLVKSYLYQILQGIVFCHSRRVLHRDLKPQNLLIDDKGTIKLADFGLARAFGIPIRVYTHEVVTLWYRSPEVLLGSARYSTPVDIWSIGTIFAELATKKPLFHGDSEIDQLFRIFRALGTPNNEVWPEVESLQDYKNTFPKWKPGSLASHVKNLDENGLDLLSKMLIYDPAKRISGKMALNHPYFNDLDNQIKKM
Cyclin-dependent kinase 1/cyclin B1, sequence (P14635 whole entry, further chain): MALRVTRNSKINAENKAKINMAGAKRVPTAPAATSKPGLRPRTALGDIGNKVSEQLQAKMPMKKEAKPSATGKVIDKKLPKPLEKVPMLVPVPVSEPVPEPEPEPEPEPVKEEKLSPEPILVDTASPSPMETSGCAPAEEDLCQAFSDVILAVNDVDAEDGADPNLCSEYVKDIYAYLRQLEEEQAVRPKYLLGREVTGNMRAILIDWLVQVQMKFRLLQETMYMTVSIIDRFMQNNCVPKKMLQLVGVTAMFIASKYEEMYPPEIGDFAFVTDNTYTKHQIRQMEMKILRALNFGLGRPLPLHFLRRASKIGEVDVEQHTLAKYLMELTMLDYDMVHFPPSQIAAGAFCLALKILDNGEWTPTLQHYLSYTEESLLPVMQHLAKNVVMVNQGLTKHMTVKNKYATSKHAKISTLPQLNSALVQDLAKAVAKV
NUAK family SNF1-like kinase 1, sequence (O60285 whole entry): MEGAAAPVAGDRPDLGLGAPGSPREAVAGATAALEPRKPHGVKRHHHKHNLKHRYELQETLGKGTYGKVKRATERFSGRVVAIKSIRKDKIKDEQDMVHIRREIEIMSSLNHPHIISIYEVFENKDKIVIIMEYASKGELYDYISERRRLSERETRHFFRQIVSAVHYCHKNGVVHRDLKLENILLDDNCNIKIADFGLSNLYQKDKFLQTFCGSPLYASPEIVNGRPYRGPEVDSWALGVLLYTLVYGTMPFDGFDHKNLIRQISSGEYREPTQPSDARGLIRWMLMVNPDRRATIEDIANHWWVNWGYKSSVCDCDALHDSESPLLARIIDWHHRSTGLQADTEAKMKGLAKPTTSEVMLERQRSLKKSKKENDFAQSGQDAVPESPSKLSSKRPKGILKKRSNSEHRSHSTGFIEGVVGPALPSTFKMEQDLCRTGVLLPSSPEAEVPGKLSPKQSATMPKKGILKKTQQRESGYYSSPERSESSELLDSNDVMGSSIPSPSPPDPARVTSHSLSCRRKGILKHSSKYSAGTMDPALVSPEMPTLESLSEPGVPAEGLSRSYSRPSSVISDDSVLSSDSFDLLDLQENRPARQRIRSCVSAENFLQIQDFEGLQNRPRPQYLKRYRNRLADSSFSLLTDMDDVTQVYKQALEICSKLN
Phosphatidylinositol 4,5-bisphosphate 3-kinase catalytic subunit delta isoform, sequence (O00329 whole entry, canonical isoform): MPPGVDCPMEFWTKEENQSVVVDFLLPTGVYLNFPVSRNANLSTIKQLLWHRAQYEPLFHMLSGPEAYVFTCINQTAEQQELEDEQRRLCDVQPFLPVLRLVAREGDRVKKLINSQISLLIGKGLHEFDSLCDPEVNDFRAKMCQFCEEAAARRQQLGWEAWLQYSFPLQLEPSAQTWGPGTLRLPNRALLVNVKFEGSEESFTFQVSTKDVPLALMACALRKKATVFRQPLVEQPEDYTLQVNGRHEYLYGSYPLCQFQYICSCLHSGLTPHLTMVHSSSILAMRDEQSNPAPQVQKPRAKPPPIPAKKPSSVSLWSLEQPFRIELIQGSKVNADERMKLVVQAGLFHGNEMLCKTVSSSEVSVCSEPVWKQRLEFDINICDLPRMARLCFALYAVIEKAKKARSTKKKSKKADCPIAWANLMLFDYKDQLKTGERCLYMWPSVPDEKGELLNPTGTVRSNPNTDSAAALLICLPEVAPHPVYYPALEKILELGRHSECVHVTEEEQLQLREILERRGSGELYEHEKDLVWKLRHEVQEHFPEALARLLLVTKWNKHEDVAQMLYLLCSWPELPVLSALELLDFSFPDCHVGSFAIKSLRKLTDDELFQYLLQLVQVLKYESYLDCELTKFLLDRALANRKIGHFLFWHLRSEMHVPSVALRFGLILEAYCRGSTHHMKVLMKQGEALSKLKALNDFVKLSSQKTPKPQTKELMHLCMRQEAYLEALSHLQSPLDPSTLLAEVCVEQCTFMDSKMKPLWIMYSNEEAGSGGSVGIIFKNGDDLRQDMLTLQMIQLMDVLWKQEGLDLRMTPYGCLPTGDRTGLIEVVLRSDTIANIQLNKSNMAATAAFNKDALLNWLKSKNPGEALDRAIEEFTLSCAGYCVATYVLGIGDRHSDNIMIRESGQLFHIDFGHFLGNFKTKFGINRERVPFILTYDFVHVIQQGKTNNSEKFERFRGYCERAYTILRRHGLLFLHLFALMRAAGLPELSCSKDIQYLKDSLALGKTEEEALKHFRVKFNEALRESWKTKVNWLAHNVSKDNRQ

SMILES	IC50 (K562)	IC50 (DU-145)	also measured
COc1cc(Nc2ncc3cc(C#N)c(=O)n(C4CCCC4)c3n2)cc(OC)c1	15 µM	15 µM	
CN1CCN(c2ccc(Nc3ncc4cc(C#N)c(=O)n(C5CC5)c4n3)cc2)CC1	2.5 µM	2.5 µM	
CN1CCN(c2ccc(Nc3ncc4cc([N+](=O)[O-])c(=O)n(C5CCCC5)c4n3)cc2)CC1	0.75 µM	2.5 µM	
COc1ccc(CS(=O)(=O)c2cc3cnc(Nc4ccc(N5CCN(C)CC5)cc4)nc3n(C3CCCC3)c2=O)cc1[N+](=O)[O-]	2 µM	5 µM	
CN1CCN(c2ccc(Nc3ncc4cc(C#N)c(=O)n(C)c4n3)cc2)CC1	75 µM	75 µM	
COc1ccc(Nc2ncc3cc(C#N)c(=O)n(C4CCCC4)c3n2)cc1	75 µM	25 µM	
N#Cc1cc2cnc(Nc3ccc(N4CCOCC4)cc3)nc2n(C2CCCC2)c1=O	5 µM	15 µM	
CCCCn1c(=O)c(C#N)cc2cnc(Nc3ccc(N4CCN(C)CC4)cc3)nc21	0.75 µM	0.75 µM	
COc1cc(Nc2ncc3cc(C#N)c(=O)n(C4CCCC4)c3n2)cc(OC)c1OC	2.5 µM	5 µM	
N#Cc1cc2cnc(Nc3ccc(Cl)cc3)nc2n(C2CCCC2)c1=O	30 µM	30 µM	
COc1ccc(Nc2ncc3cc(C#N)c(=O)n(C4CCCC4)c3n2)cc1OC	2 µM	5 µM	
CN1CCN(c2ccc(N(C(=O)c3ccc(C(F)(F)F)cc3)c3ncc4cc(C#N)c(=O)n(C5CCCC5)c4n3)cc2)CC1	0.5 µM	1 µM	
CN1CCN(c2ccc(Nc3ncc4cc(S(=O)(=O)Cc5ccc(Cl)cc5)c(=O)n(C5CCCC5)c4n3)cc2)CC1	10 µM	75 µM	
CC(=O)c1c(C)c2cnc(Nc3ccc(N4CCNCC4)cn3)nc2n(C2CCCC2)c1=O [PALBOCICLIB]	2 µM	7.5 µM	inhibition [1]: Active; Activity (MCF7 [2]): inactive; Activity (MDA-MB-231 [3]): inactive; Activity (MDA-MB-231 [4]): inactive; Activity (MCF7 [5]): inactive; Activity (MDA-MB-231 [6]): Active; IC50 [7]: > 10 µM; inhibition [8]: Active; IC50 [9]: > 5 µM; Activity (MCF7 [10]): Active
CN1CCN(c2ccc(Nc3ncc4cc(C#N)c(=O)n(C5CCCCC5)c4n3)cc2)CC1	1.5 µM	50 µM	
N#Cc1cc2cnc(Nc3ccc(N4CCOCC4)cn3)nc2n(C2CCCC2)c1=O	5 µM	15 µM	
COc1ccc(F)cc1Nc1ncc2cc(C#N)c(=O)n(C3CCCC3)c2n1	75 µM	75 µM	
COc1ccc2cc(Nc3ncc4cc(C#N)c(=O)n(C5CCCC5)c4n3)ccc2n1	0.25 µM	3 µM	
CC(=O)N(c1ccc(N2CCN(C)CC2)cc1)c1ncc2cc(C#N)c(=O)n(C3CCCC3)c2n1	0.75 µM	5 µM	
CN1CCN(c2ccc(Nc3ncc4cc(C#N)c(=O)[nH]c4n3)cc2)CC1	30 µM	30 µM	
COc1ccc(CS(=O)(=O)c2cc3cnc(Nc4ccc(N5CCN(C)CC5)cc4)nc3n(C3CCCC3)c2=O)cc1O	2 µM	2 µM	
CC(C)n1c(=O)c(C#N)cc2cnc(Nc3ccc(N4CCN(C)CC4)cc3)nc21	2.5 µM	2.5 µM	
N#Cc1cc2cnc(Nc3cccc4cccnc34)nc2n(C2CCCC2)c1=O	1 µM	1 µM	

SMILES	IC50 (K562)	IC50 (DU-145)	also measured
N#Cc1cc2cnc(NCc3ccccc3)nc2n(C2CCCC2)c1=O	100 µM	75 µM	
CN1CCN(c2ccc(Nc3ncc4cc(S(C)(=O)=O)c(=O)n(C5CCCC5)c4n3)cc2)CC1	5 µM	5 µM	
COc1ccc(Nc2ncc3cc(C#N)c(=O)n(C4CCCC4)c3n2)c(OC)c1	15 µM	15 µM	
CN1CCN(c2ccc(Nc3ncc4cc(C(=O)Nc5ccc(Cl)cc5)c(=O)n(C5CCCC5)c4n3)cc2)CC1	5 µM	30 µM	
CCn1c(=O)c(C#N)cc2cnc(Nc3ccc(N4CCN(C)CC4)cc3)nc21	0.75 µM	1.5 µM	
CN1CCN(c2ccc(Nc3ncc4cc(S(=O)(=O)c5ccccc5)c(=O)n(C5CCCC5)c4n3)cc2)CC1	30 µM	75 µM	
N#Cc1cc2cnc(Nc3cccc4[nH]ccc34)nc2n(C2CCCC2)c1=O	30 µM	15 µM	
CN1CCN(c2ccc(Nc3ncc4cc(C(=O)Nc5ccc(F)cc5)c(=O)n(C5CCCC5)c4n3)cc2)CC1	15 µM	30 µM	
Nc1ccc2c(=S)c3ccccc3[nH]c2c1			IC50 [11]: > 100 µM; IC50 [12]: > 100 µM
N#Cc1cc2cnc(Nc3ccccn3)nc2n(C2CCCC2)c1=O	0.5 µM	3 µM	
N#Cc1cc2cnc(Nc3ccc4[nH]ccc4c3)nc2n(C2CCCC2)c1=O	5 µM	5 µM	
COc1ccccc1Nc1ncc2cc(C#N)c(=O)n(C3CCCC3)c2n1	15 µM	30 µM	
N#Cc1ccc(Nc2ncc3cc(C#N)c(=O)n(C4CCCC4)c3n2)cc1	75 µM	5 µM	
COc1cccc(Nc2ncc3cc(C#N)c(=O)n(C4CCCC4)c3n2)c1	5 µM	0.5 µM	
CCCCCn1c(=O)c(C#N)cc2cnc(Nc3ccc(N4CCN(C)CC4)cc3)nc21	0.75 µM	1.5 µM	
N#Cc1cc2cnc(N3CCN(c4ccc(C(F)(F)F)cn4)CC3)nc2n(C2CCCC2)c1=O	30 µM	100 µM	
CN1CCN(c2ccc(Nc3ncc4cc(C#N)c(=O)n(C5CCCC5)c4n3)nc2)CC1	5 µM	15 µM	
CN1CCN(c2ccc(Nc3ncc4cc(S(=O)(=O)c5ccc(Cl)cc5)c(=O)n(C5CCCC5)c4n3)cc2)CC1	5 µM	15 µM	
N#Cc1cc2cnc(Nc3ccccc3O)nc2n(C2CCCC2)c1=O	15 µM	15 µM	
N#Cc1ccnc(Nc2ncc3cc(C#N)c(=O)n(C4CCCC4)c3n2)c1	5 µM	30 µM	
N#Cc1cc2cnc(Nc3cnc4ccccc4c3)nc2n(C2CCCC2)c1=O	5 µM	5 µM	
CCCn1c(=O)c(C#N)cc2cnc(Nc3ccc(N4CCN(C)CC4)cc3)nc21	5 µM	15 µM	
